Measurements: ChEMBL document CHEMBL1137344, “Flavonoid dimers as bivalent modulators for P-glycoprotein-based multidrug resistance: synthetic apigenin homodimers linked with defined-length poly(ethylene glycol) spacers increase drug retention and enhance chemosensitivity in resistant cancer cells” (J Med Chem, 2006)
The source made the active and inactive calls. No cut-off for these calls is given here.

Experiments:
MDA-MB-435 [1] = test: Relative fold, IC50 in absence to presence of 1,13-bis[4'-((5,7-dihydroxy)-4H-chromen-4-on-2-yl)phenyl]-1,4,7,10,13-pentaoxatridecane in multidrug resistant MDA435/LCC6 cells; format: functional, Homo sapiens
Procedure, shortened: (§1)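 Resistant breast cells seeded 2000/well, allowed 24 h attachment, then exposed to anticancer-drug concentration series with or without 5 µM modulator for 4 days. MTS/PMS read at 490 nm after 2 h. IC50 from dose-response curves relative to 0.05% DMSO controls. RF = IC50 without modulator divided by IC50 with modulator.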

P388 [2] = test: Relative fold, IC50 in absence to presence of 1,13-bis[4'-((5,7-dihydroxy)-4H-chromen-4-on-2-yl)phenyl]-1,4,7,10,13-pentaoxatridecane in multidrug resistant P388 cells; format: functional, Mus musculus
Procedure, shortened: (§2)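 P388/ADR cells seeded 5000/well in RPMI 1640 with 10% FBS, given drug concentration series with or without 5 µM modulator for 3 days. MTS/PMS added for 2 h at 37 °C, absorbance at 490 nm. IC50 from dose-response curves versus 0.05% DMSO controls. RF = IC50 without modulator / IC50 with modulator.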

MDA-MB-435 [3] = test: Antiproliferative activity against multidrug resistant MDA435/LCC6 cells in presence of 5 uM 1,13-bis[4'-((5,7-dihydroxy)-4H-chromen-4-on-2-yl)phenyl]-1,4,7,10,13-pentaoxatridecane by ELISA; format: functional, cell-based; conditions: Homo sapiens; procedure, shortened: as §1
P388 [4] = test: Antiproliferative activity against P388 cells by ELISA; format: functional, cell-based; conditions: Mus musculus
Procedure, shortened: (§3)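 MTS/PMS proliferation assay: cells seeded 5000/well in RPMI 1640 with 10% FBS and penicillin/streptomycin at 37 °C, 5% CO2. Drug series added and cells grown 3 days. MTS/PMS added for 2 h at 37 °C, absorbance read at 490 nm. Survival relative to DMSO (0.05%) controls; IC50 from dose-response curves, at least triplicate.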

P388/ADR [5] = test: Antiproliferative activity against adriamycin resistant P388 cells by ELISA; format: functional, cell-based; conditions: Mus musculus; procedure, shortened: as §3
P388/ADR [6] = test: Antiproliferative activity against adriamycin resistant P388 cells in presence of 5 uM 1,13-bis[4'-((5,7-dihydroxy)-4H-chromen-4-on-2-yl)phenyl]-1,4,7,10,13-pentaoxatridecane by ELISA; format: functional, cell-based; conditions: Mus musculus; procedure, shortened: as §2
MDA-MB-435 [7] = test: Antiproliferative activity against multidrug resistant MDA435/LCC6 cells by ELISA; format: functional, cell-based; conditions: Homo sapiens
Procedure, shortened: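 MTS/PMS proliferation assay: cells seeded 2000/well, drugs added after 24 h attachment, growth 4 days in DMEM with 10% FBS at 37 °C, 5% CO2. MTS/PMS added for 2 h, absorbance read at 490 nm. Survival is taken relative to DMSO (0.05%) controls. IC50 is read from dose-response curves, at least triplicate, repeated twice.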

MDA-MB-435 [8] = test: Antiproliferative activity against MDA435/LCC6 cells by ELISA; format: functional, cell-based; conditions: Homo sapiens
MDA-MB-435 [9] = test: Reversal of vinblastine resistance in multidrug resistant MDA435/LCC6 cells by MTS assay; format: functional, cell-based; conditions: Homo sapiens
Procedure, shortened: (§4)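 Resistant MDA435/LCC6 cells, 4-day MTS assay of paclitaxel or vinblastine dose-response with dimers at 5 µM or monomers at 10 µM. Verapamil 5 µM as positive control, DMSO 0.05% as solvent control. IC50 from curves, triplicate, some repeated three times and averaged.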

MDA-MB-435 [10] = test: Cytotoxicity against MDA435/LCC6 cells at 5 uM; format: functional, cell-based; conditions: Homo sapiens
MDA-MB-435 [11] = test: Reversal potency of vinblastine resistance in multidrug resistant MDA435/LCC6 cells by MTS assay; format: functional; conditions: Homo sapiens, in the assay text read “doxorubicin” for “vinblastine”
MDA-MB-435 [12] = test: Reversal of paclitaxel resistance in multidrug resistant MDA435/LCC6 cells by MTS assay; format: functional, cell-based; conditions: Homo sapiens; procedure, shortened: as §4
MDA-MB-435 [13] = test: Effect on P-gp-mediated drug efflux in multidrug resistant MDA435/LCC6 cells assessed as relative fold in intracellular DOX accumulation at 10 uM; format: functional, Homo sapiens
Procedure, shortened: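 Resistant MDA435/LCC6 cells grown to confluence, preincubated 30 min at 37 °C in fresh DMEM with modulator (0–20 µM), then DOX added (final 20 µM) for 2 h at 37 °C. Cells trypsinized, washed in cold PBS, lysed in 0.3 N HCl/50% ethanol, sonicated, centrifuged. Supernatant fluorescence read at ex 470/em 585 nm. Mean ± SD of three independent experiments.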

P388/ADR [14] = test: Reversal of DOX resistance in P388 ADR cells by MTS assay at 5 uM; format: functional, cell-based; conditions: Mus musculus
Procedure, shortened: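 P388/ADR cells: 3-day MTS assay of DOX dose-response with modulator at 5 µM, or 10 µM for monomers. Verapamil 5 µM and 0.05% DMSO as controls. IC50 from curves, triplicate points, mean ± SD of three independent experiments.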

MDA-MB-435 [15] = test: Antiproliferative activity against multidrug resistant MDA435/LCC6 cells in presence of 5 uM verapamil by ELISA; format: functional, cell-based; conditions: Homo sapiens; procedure, shortened: as §1
MDA-MB-435 [16] = test: Relative fold, IC50 in absence to presence of verapamil in multidrug resistant MDA435/LCC6 cells; format: functional, Homo sapiens; procedure, shortened: as §1

Compound | Ratio IC50 (MDA-MB-435 [1]) | Ratio IC50 (P388 [2]) | IC50 (MDA-MB-435 [3]) [nM] | IC50 (P388 [4]) [nM] | IC50 (P388/ADR [5]) [nM] | IC50 (P388/ADR [6]) [nM] | IC50 (MDA-MB-435 [7]) [nM] | IC50 (MDA-MB-435 [8]) [nM] | Activity (MDA-MB-435 [10]) | Activity (P388/ADR [14]) | further results
CC[C@]1(O)C[C@H]2CN(CCc3c([nH]c4ccccc34)[C@@](C(=O)OC)(c3cc4c(cc3OC)N(C=O)[C@H]3[C@@](O)(C(=O)OC)[C@H](OC(C)=O)[C@]5(CC)C=CCN6CC[C@]43[C@@H]65)C2)C1 [VINCRISTINE] | 41 | 66 | 0.63 | 2.2 | 299 | 4.5 | 26 | 0.29 |  |  | 
O=c1cc(-c2ccc(OCCOCCOc3ccc(-c4cc(=O)c5c(O)cc(O)cc5o4)cc3)cc2)oc2cc(O)cc(O)c12 |  |  |  |  |  |  |  |  | inactive |  | IC50 (MDA-MB-435 [9]): 0.61 nM; IC60 (MDA-MB-435 [11]): 1.3 µM; IC50 (MDA-MB-435 [12]): 19.9 nM; Activity (MDA-MB-435 [13]): 4.5
O=C1c2c(O)ccc(O)c2C(=O)c2c(NCCNCCO)ccc(NCCNCCO)c21 [MITOXANTRONE] | 2.2 | 2 | 646 | 4.3 | 395 | 194 | 1440 | 0.35 |  |  | 
O=c1cc(-c2ccc(OCCOCCOCCOCCOCCOc3ccc(-c4cc(=O)c5c(O)cc(O)cc5o4)cc3)cc2)oc2cc(O)cc(O)c12 |  |  |  |  |  |  |  |  | inactive | inactive | 
O=c1cc(-c2ccc(OCCOCCOCCOc3ccc(-c4cc(=O)c5c(O)cc(O)cc5o4)cc3)cc2)oc2cc(O)cc(O)c12 |  |  |  |  |  |  |  |  | inactive |  | IC50 (MDA-MB-435 [9]): 0.87 nM; IC60 (MDA-MB-435 [11]): 1.3 µM; IC50 (MDA-MB-435 [12]): 21.5 nM; Activity (MDA-MB-435 [13]): 4
CC[C@]1(O)C[C@@H]2CN(CCc3c([nH]c4ccccc34)[C@@](C(=O)OC)(c3cc4c(cc3OC)N(C)[C@H]3[C@@](O)(C(=O)OC)[C@H](OC(C)=O)[C@]5(CC)C=CCN6CC[C@]43[C@@H]65)C2)C1 [VINBLASTINE] | 10 | 22 | 0.42 | 4.1 | 95 | 4.3 | 4.4 | 0.34 |  |  | IC50 (MDA-MB-435 [15]): 0.29 nM; Ratio IC50 (MDA-MB-435 [16]): 15
O=c1cc(-c2ccc(OCCOCCOCCOCCOCCOCCOCCOCCOCCOc3ccc(-c4cc(=O)c5c(O)cc(O)cc5o4)cc3)cc2)oc2cc(O)cc(O)c12 |  |  |  |  |  |  |  |  | inactive | inactive | 
COc1cccc2c1C(=O)c1c(O)c3c(c(O)c1C2=O)C[C@@](O)(C(=O)CO)C[C@@H]3O[C@H]1C[C@H](N)[C@H](O)[C@H](C)O1 [DOXORUBICIN] | 9 | 14 | 550 | 22 | 1740 | 123 | 4690 | 300 |  |  | IC50 (MDA-MB-435 [15]): 300 nM; Ratio IC50 (MDA-MB-435 [16]): 16
COc1ccc(CCN(C)CCCC(C#N)(c2ccc(OC)c(OC)c2)C(C)C)cc1OC (stereo unspecified) [VERAPAMIL] |  |  |  |  |  |  |  |  |  |  | IC50 (MDA-MB-435 [9]): 0.25 nM; EC50 (MDA-MB-435 [12]): 700 nM; IC50 (MDA-MB-435 [12]): 5.2 nM
O=c1cc(-c2ccc(OCCOCCOCCOCCOCCOCCOc3ccc(-c4cc(=O)c5c(O)cc(O)cc5o4)cc3)cc2)oc2cc(O)cc(O)c12 |  |  |  |  |  |  |  |  | inactive | inactive | 
O=c1cc(-c2ccc(OCCOCCOCCOCCOCCOCCOCCOc3ccc(-c4cc(=O)c5c(O)cc(O)cc5o4)cc3)cc2)oc2cc(O)cc(O)c12 |  |  |  |  |  |  |  |  | inactive | inactive | 
O=c1cc(-c2ccc(OCCOc3ccc(-c4cc(=O)c5c(O)cc(O)cc5o4)cc3)cc2)oc2cc(O)cc(O)c12 |  |  |  |  |  |  |  |  | inactive | inactive | 
CC(=O)O[C@H]1C(=O)[C@@]2(C)[C@H]([C@H](OC(=O)c3ccccc3)[C@]3(O)C[C@H](OC(=O)[C@H](O)[C@@H](NC(=O)c4ccccc4)c4ccccc4)C(C)=C1C3(C)C)[C@]1(OC(C)=O)CO[C@@H]1C[C@@H]2O [PACLITAXEL] | 22 | 55 | 4.8 | 22 | 1640 | 30 | 105 | 2.9 |  |  | IC50 (MDA-MB-435 [15]): 5.2 nM; Ratio IC50 (MDA-MB-435 [16]): 20
O=c1cc(-c2ccc(OCCOCCOCCOCCOCCOCCOCCOCCOc3ccc(-c4cc(=O)c5c(O)cc(O)cc5o4)cc3)cc2)oc2cc(O)cc(O)c12 |  |  |  |  |  |  |  |  | inactive | inactive | 
